Reference: ChEMBL document CHEMBL4627263, “Hi-JAK-ing the ubiquitin system: The design and physicochemical optimisation of JAK PROTACs” (Bioorg Med Chem, 2020)
Active and inactive are the calls of the source. No cut-off for these calls is given here.

Tests used:
[1] = biological target: Tyrosine-protein kinase JAK1 (Homo sapiens, UniProt P23458); assay: Inhibition of JAK1 (unknown origin)
Method in brief: (§1)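 Isolated biochemical JAK enzyme assays. pIC50 values are means of multiple separate experiments (n ≥ 2).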

[2] = biological target: T1, Tyrosine-protein kinase JAK3 (Homo sapiens, UniProt P52333); assay: Inhibition of JAK3 (unknown origin); method in brief: as §1
T1 sequence (P52333 whole entry): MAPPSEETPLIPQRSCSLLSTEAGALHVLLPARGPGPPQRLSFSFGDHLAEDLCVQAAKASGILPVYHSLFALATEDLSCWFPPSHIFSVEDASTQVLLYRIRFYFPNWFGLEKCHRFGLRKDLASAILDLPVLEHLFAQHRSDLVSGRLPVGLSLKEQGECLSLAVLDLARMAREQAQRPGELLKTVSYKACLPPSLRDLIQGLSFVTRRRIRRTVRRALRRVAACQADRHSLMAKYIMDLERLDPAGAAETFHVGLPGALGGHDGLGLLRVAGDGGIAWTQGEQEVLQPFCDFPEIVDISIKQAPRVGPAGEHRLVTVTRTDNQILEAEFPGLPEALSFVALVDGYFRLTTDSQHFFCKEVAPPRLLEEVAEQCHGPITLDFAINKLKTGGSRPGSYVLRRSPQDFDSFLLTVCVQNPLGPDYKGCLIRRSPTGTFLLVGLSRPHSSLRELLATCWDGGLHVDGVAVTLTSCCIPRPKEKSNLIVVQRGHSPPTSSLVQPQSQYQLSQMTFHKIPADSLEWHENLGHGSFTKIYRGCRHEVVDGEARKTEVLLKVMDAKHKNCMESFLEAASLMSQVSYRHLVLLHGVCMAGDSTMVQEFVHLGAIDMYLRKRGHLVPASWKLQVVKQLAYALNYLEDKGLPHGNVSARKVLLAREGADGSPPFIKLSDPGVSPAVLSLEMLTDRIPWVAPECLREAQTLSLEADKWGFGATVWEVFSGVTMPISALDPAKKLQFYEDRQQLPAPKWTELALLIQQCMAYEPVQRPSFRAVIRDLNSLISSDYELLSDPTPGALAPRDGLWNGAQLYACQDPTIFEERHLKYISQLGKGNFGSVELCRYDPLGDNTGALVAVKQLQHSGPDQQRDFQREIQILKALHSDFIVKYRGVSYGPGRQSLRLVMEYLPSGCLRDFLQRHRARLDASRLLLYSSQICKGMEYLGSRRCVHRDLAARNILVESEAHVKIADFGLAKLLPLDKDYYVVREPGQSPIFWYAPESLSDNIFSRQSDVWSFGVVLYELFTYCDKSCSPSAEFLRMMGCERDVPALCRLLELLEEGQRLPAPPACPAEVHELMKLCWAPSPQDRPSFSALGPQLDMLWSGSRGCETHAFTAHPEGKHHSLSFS

Homo sapiens [3] = organism: Homo sapiens; assay: Selectivity ratio, difference between pIC50 for JAK3 (unknown origin) to pIC50 for inhibition of JAK1/JAK3 in human PBMC cells assessed as reduction in IL2-induced IFNgamma production; assay type: cell-based
Method in brief: (§2)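 Permeability surrogate calculated as drop-off = 10^(biochemical JAK1 or JAK3 pIC50 − IL2 PBMC pIC50). The cellular step used a 1 h incubation.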

Homo sapiens [4] = organism: Homo sapiens; assay: Selectivity ratio, difference between pIC50 for JAK1 (unknown origin) to pIC50 for inhibition of JAK1/JAK3 in human PBMC cells assessed as reduction in IL2-induced IFNgamma production; assay type: cell-based; method in brief: as §2
JAK3/JAK1 = JAK3/JAK1 (Homo sapiens, UniProt P23458+P52333); assay: Inhibition of JAK1/JAK3 in human PBMC cells assessed as reduction in IL2-induced IFNgamma production; assay type: cell-based
Chain of JAK3/JAK1 (P23458 whole entry, one chain of several): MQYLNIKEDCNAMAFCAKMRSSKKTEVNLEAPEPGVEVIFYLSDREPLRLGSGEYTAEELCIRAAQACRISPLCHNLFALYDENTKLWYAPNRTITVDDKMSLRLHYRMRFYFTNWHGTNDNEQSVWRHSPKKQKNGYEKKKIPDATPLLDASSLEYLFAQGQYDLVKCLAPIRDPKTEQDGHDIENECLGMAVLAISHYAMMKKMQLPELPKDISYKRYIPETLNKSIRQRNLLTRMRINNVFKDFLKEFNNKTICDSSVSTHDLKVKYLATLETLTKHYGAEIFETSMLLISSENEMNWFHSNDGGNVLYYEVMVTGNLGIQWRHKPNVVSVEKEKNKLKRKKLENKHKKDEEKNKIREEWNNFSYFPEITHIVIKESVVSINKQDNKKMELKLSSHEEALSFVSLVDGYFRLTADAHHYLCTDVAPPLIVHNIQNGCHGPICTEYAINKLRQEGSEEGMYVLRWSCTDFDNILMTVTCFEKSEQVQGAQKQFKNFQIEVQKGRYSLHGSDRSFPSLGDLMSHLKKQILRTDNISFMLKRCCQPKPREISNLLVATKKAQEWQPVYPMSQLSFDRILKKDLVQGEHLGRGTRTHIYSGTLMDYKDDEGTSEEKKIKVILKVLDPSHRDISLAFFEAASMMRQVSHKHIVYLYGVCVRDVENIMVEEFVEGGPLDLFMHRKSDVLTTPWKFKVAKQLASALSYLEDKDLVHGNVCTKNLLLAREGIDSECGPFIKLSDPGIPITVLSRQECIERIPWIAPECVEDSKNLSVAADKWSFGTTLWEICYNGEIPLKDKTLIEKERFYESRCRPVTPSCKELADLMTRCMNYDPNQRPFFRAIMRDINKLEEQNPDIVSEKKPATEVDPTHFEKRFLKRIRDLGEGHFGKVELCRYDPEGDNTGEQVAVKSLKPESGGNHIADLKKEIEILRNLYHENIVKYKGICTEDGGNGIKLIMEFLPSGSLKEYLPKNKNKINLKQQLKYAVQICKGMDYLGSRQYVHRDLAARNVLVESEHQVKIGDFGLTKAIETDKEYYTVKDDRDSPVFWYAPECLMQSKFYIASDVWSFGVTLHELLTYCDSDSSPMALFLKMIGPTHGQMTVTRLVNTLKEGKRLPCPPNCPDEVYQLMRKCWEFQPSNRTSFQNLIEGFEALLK
Method in brief: (§3)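 Human PBMCs were given a 1 h compound incubation in the IL-2-stimulated assay, with IFNγ signalling as the cellular potency readout, reported as pIC50.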

[5] = biological target: Tyrosine-protein kinase JAK2 (Homo sapiens, UniProt O60674); assay: Inhibition of JAK2 (unknown origin); method in brief: as §1
Chain of Tyrosine-protein kinase JAK2 (O60674 whole entry): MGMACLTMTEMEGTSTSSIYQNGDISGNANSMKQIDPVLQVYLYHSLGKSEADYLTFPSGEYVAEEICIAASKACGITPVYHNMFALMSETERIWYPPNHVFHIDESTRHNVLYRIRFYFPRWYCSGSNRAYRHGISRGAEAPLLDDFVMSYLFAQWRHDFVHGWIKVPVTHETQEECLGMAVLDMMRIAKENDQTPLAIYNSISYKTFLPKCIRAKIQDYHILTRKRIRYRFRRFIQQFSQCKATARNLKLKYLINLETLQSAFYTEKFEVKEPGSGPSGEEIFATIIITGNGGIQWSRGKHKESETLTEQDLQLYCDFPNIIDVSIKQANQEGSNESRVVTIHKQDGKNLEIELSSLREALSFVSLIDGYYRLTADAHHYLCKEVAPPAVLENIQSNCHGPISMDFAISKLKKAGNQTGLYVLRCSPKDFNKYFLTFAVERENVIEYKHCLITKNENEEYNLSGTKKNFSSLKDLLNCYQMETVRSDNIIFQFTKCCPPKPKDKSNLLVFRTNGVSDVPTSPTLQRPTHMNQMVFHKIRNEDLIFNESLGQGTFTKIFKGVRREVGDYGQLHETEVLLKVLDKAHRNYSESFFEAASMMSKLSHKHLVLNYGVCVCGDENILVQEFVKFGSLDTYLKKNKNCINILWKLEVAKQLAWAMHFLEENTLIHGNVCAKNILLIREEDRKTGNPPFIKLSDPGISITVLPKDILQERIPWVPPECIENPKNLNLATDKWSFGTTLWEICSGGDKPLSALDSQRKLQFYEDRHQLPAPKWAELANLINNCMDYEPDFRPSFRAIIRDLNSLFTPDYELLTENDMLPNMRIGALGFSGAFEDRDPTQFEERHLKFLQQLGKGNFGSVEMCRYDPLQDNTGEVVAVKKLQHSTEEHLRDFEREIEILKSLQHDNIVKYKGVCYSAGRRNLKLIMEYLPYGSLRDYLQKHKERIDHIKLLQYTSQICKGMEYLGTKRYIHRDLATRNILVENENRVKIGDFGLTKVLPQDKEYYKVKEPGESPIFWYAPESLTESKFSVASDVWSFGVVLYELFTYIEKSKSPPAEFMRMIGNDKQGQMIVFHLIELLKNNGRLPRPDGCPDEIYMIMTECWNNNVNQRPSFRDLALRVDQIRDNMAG

[6] = Lipophilicity, log D of the compound at pH 7.4 by chromatographic method; assay type: physicochemical; settings: buffer
[7] = biological target: T2, E3 ubiquitin-protein ligase XIAP/Tyrosine-protein kinase JAK1 (Homo sapiens) (UniProt P23458+P98170); assay: Protac activity at IAP/JAK1 in human THP1 cells assessed as increase in JAK1 degradation up to 10 uM after 24 hrs by Western blot analysis; assay type: cell-based; settings: THP-1
T2 sequence (P23458 whole entry, looked up): as the sequence (P23458 whole entry, one chain of several) above
T2 sequence (P98170 whole entry, looked up): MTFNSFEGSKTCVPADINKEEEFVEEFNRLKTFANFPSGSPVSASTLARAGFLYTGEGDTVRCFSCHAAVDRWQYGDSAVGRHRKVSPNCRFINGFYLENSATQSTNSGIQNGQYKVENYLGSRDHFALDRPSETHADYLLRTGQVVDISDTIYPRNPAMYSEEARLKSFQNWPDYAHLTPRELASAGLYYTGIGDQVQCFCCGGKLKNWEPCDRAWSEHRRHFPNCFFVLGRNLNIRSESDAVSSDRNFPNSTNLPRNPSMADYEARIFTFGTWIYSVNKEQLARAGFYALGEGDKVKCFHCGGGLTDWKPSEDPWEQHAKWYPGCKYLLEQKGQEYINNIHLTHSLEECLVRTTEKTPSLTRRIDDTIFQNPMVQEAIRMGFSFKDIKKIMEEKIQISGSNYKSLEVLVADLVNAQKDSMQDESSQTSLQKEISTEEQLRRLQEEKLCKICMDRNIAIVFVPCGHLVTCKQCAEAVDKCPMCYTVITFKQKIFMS
Method in brief: (§4)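 Unstimulated THP-1 cells were exposed to PROTAC across 0.6–10 µM for 24 h. JAK1/JAK2 levels were read by automated Western blot using antibodies detecting only unphosphorylated JAK. % degradation is relative to basal levels in DMSO-treated cells, as the mean of separate experiments (n ≥ 3). Significance was assessed by one-tailed Student's t-test at each concentration.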

[8] = biological target: T2, E3 ubiquitin-protein ligase XIAP/Tyrosine-protein kinase JAK1 (Homo sapiens); assay: Protac activity at IAP/JAK1 in human THP1 cells assessed as increase in JAK1 degradation in presence of proteasome inhibitor MG132 by immunoprecipitation assay; assay type: cell-based; settings: THP-1
[9] = biological target: T3, E3 ubiquitin-protein ligase XIAP/Tyrosine-protein kinase JAK2 (Homo sapiens) (UniProt O60674+P98170); assay: Protac activity at IAP/JAK2 in human THP1 cells assessed as increase in JAK2 degradation at 5 uM after 24 hrs in presence of IAP ligand by Western blot analysis; assay type: cell-based; settings: THP-1
T3 sequence (O60674 whole entry, looked up): as the sequence (O60674 whole entry) above
T3 sequence (P98170 whole entry, looked up): as the sequence (P98170 whole entry, looked up) above
Method in brief: (§5)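 Unstimulated THP-1 cells were co-treated for 24 h with PROTAC and increasing concentrations of free, active IAP ligand. JAK1/JAK2 protein was quantified by automated Western blot against DMSO-treated basal levels, as the mean of n ≥ 3 separate experiments. Significance was assessed by one-tailed t-test.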

[10] = biological target: T2, E3 ubiquitin-protein ligase XIAP/Tyrosine-protein kinase JAK1 (Homo sapiens); assay: Protac activity at IAP/JAK1 in human THP1 cells assessed as increase in JAK1 degradation at 5 uM after 24 hrs in presence of IAP ligand by Western blot analysis; assay type: cell-based; settings: THP-1; method in brief: as §5
[11] = biological target: T2, E3 ubiquitin-protein ligase XIAP/Tyrosine-protein kinase JAK1 (Homo sapiens); assay: Protac activity at IAP/JAk1 in human PBMC cells assessed as reduction in IL2-induced IFNgamma production measured after 1 hr; assay type: cell-based; method in brief: as §3
[12] = biological target: T3, E3 ubiquitin-protein ligase XIAP/Tyrosine-protein kinase JAK2 (Homo sapiens); assay: Protac activity at IAP/JAK2 in human THP1 cells assessed as increase in JAK2 degradation in presence of proteasome inhibitor MG132 by immunoprecipitation assay; assay type: cell-based; settings: THP-1
[13] = biological target: T3, E3 ubiquitin-protein ligase XIAP/Tyrosine-protein kinase JAK2 (Homo sapiens); assay: Protac activity at IAP/JAK2 in human THP1 cells assessed as increase in JAK2 degradation at 5 uM after 24 hrs by Western blot analysis relative to control; assay type: cell-based; settings: THP-1; method in brief: as §4
[14] = biological target: T3, E3 ubiquitin-protein ligase XIAP/Tyrosine-protein kinase JAK2 (Homo sapiens); assay: Protac activity at IAP/JAK2 in human THP1 cells assessed as increase in JAK2 ubiquitination by immunoprecipitation assay; assay type: cell-based; settings: THP-1
[15] = biological target: T2, E3 ubiquitin-protein ligase XIAP/Tyrosine-protein kinase JAK1 (Homo sapiens); assay: Protac activity at IAP/JAK1 in human THP1 cells assessed as increase in JAK1 degradation at 5 uM after 24 hrs by Western blot analysis relative to control; assay type: cell-based; settings: THP-1; method in brief: as §4
[16] = biological target: T3, E3 ubiquitin-protein ligase XIAP/Tyrosine-protein kinase JAK2 (Homo sapiens); assay: Protac activity at IAP/JAK2 in human THP1 cells assessed as increase in JAK2 degradation up to 10 uM after 24 hrs by Western blot analysis relative to control; assay type: cell-based; settings: THP-1; method in brief: as §4
[17] = biological target: T2, E3 ubiquitin-protein ligase XIAP/Tyrosine-protein kinase JAK1 (Homo sapiens); assay: Protac activity at IAP/JAK1 in human THP1 cells assessed as increase in JAK1 degradation at 10 uM after 24 hrs by Western blot analysis; assay type: cell-based; settings: THP-1; method in brief: as §4
[18] = biological target: T3, E3 ubiquitin-protein ligase XIAP/Tyrosine-protein kinase JAK2 (Homo sapiens); assay: Protac activity at IAP/JAK2 in human THP1 cells assessed as increase in JAK2 degradation at 10 uM after 24 hrs by Western blot analysis relative to control; assay type: cell-based; settings: THP-1; method in brief: as §4

Chain of Tyrosine-protein kinase JAK1 (P23458 whole entry): as the sequence (P23458 whole entry, one chain of several) above

| Structure (SMILES) | chromatographic logD [6] | Activity [7] | Activity [11] | Activity [13] | Activity [15] | Activity [16] | further results |
| --- | --- | --- | --- | --- | --- | --- | --- |
| OCCn1cc(Nc2ncc(Cl)c(NCc3cc(F)ccc3F)n2)cn1 | 3.5 | – | – | – | – | – | IC50 [1]: < 0.158 nM; IC50 [2]: 1 nM; Selectivity ratio (Homo sapiens [3]): 8; Selectivity ratio (Homo sapiens [4]): > 50; IC50 (JAK3/JAK1): 7.94 nM; IC50 [5]: 0.316 nM |
| CN[C@@H](C)C(=O)N[C@H](C(=O)N1C[C@@H](NC(=O)CCCCCCCCCN2CCN(CCCOc3ccc(-c4cnc5cccc(-c6cc(F)c(CN7CCS(=O)(=O)CC7)c(F)c6)c5n4)cc3OC)CC2)C[C@H]1C(=O)N[C@@H]1CCCc2ccccc21)C1CCCCC1 | 5 to 8 | Active | inactive | 65% | 48% | < 35% | Activity [8]: inactive; Activity [9]: inactive; Activity [10]: inactive; Activity [12]: inactive; Activity [14]: Active |
| CN[C@@H](C)C(=O)N[C@H](C(=O)N1C[C@@H](NC(=O)CCCCCCCCCOc2cc(F)cc(CNc3nc(Nc4cnn(C)c4)ncc3Cl)c2F)C[C@H]1C(=O)N[C@@H]1CCCc2ccccc21)C1CCCCC1 | 5 to 8 | Active | inactive | – | – | < 35% | Activity [17]: inactive; Activity [18]: inactive |
| CN[C@@H](C)C(=O)N[C@H](C(=O)N1C[C@@H](NC(=O)COCCOCCOCCOCCN2CCN(CCCOc3ccc(-c4cnc5cccc(-c6cc(F)c(CN7CCS(=O)(=O)CC7)c(F)c6)c5n4)cc3OC)CC2)C[C@H]1C(=O)N[C@@H]1CCCc2ccccc21)C1CCCCC1 | 5 to 8 | Active | inactive | – | – | < 35% | – |
| CN[C@H](C)C(=O)N[C@@H](C(=O)N1C[C@H](NC(=O)CCCCCCCCCN2CCN(CCCOc3ccc(-c4cnc5cccc(-c6cc(F)c(CN7CCS(=O)(=O)CC7)c(F)c6)c5n4)cc3OC)CC2)C[C@@H]1C(=O)N[C@H]1CCCc2ccccc21)C1CCCCC1 | – | – | – | inactive | inactive | – | – |
| CN[C@@H](C)C(=O)N[C@H](C(=O)N1C[C@@H](NC(=O)CCCCCCCCCn2cc(Nc3ncc(Cl)c(NCc4cc(F)ccc4F)n3)cn2)C[C@H]1C(=O)N[C@@H]1CCCc2ccccc21)C1CCCCC1 | 5 to 8 | Active | inactive | – | – | < 35% | – |
| COc1cc(-c2cnc3cccc(-c4cc(F)c(CN5CCS(=O)(=O)CC5)c(F)c4)c3n2)ccc1OCCCN1CCOCC1 | 6 | – | – | inactive | inactive | – | IC50 [1]: 7.94 nM; IC50 [2]: 7.94 nM; Activity [9]: inactive; Activity [10]: inactive; Selectivity ratio (Homo sapiens [3]): 40; Selectivity ratio (Homo sapiens [4]): 40; IC50 (JAK3/JAK1): 316 nM; IC50 [5]: 0.251 nM |
| CN[C@@H](C)C(=O)N[C@H](C(=O)N1C[C@@H](NC(=O)COCCOCCOCCOCCn2cc(Nc3ncc(Cl)c(NCc4cc(F)ccc4F)n3)cn2)C[C@H]1C(=O)N[C@@H]1CCCc2ccccc21)C1CCCCC1 | 5 to 8 | Active | inactive | – | – | < 35% | – |
| CN[C@@H](C)C(=O)N[C@H](C(=O)N1C[C@@H](NC(=O)COCCOCCOCCOCCOc2cc(F)cc(CNc3nc(Nc4cnn(C)c4)ncc3Cl)c2F)C[C@H]1C(=O)N[C@@H]1CCCc2ccccc21)C1CCCCC1 | 5 to 8 | Active | inactive | – | – | < 35% | – |
